Experimental data reported in ChEMBL document CHEMBL1212777, “Novel VIM metallo-beta-lactamase variant from clinical isolates of Enterobacteriaceae from Algeria” (2010).

Tests used:
[1] = system: Escherichia coli BL21(DE3); assay: Hydrolytic activity of Escherichia coli BL21 DE3 beta-lactamase VIM-19 by microacidimetric method
Summary of the method: (§1)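 Enzyme overexpressed from modified pET9a in E. coli BL21(DE3), released by sonication, and purified on Q Sepharose (20 mM Tris-HCl pH 7.4, 0–500 mM NaCl gradient) then Superose 12. Protein measured by Bio-Rad assay against a BSA standard.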

[2] = system: Escherichia coli BL21(DE3); assay: Ratio of Kcat to Km for Escherichia coli BL21 DE3 beta-lactamase VIM-19 by microacidimetric method; summary of the method: as §1
[3] = system: CC(=O)OCC1=C(C(=O)O)N2C(=O)[C@@H](NC(=O)Cc3cccs3)[C@H]2SC1; assay: (§2) Hydrolytic activity of beta-lactamase VIM-1 in Escherichia coli DH5alpha expressing pBCLL/39H by microacidimetric method
[4] = system: CC1(C)S[C@@H]2[C@H](NC(=O)Cc3ccccc3)C(=O)N2[C@H]1C(=O)O; assay: as §2
[5] = system: CCN1CCN(C(=O)N[C@@H](C(=O)N[C@@H]2C(=O)N3[C@@H]2SC(C)(C)[C@@H]3C(=O)O)c2ccccc2)C(=O)C1=O; assay: as §2
[6] = system: CO/N=C(\C(=O)N[C@@H]1C(=O)N2C(C(=O)O)=C(COC(C)=O)CS[C@H]12)c1csc(N)n1; assay: as §2
[7] = system: CO/N=C(\C(=O)N[C@@H]1C(=O)N2C(C(=O)O)=C(COC(N)=O)CS[C@H]12)c1ccco1; assay: as §2
[8] = system: CO[C@@]1(NC(=O)Cc2cccs2)C(=O)N2C(C(=O)O)=C(COC(N)=O)CS[C@@H]21; assay: as §2
[9] = system: CC(=O)OCC1=C(C(=O)O)N2C(=O)[C@@H](NC(=O)Cc3cccs3)[C@H]2SC1; assay: (§3) Ratio of Kcat to Km for beta-lactamase VIM-1 in Escherichia coli DH5alpha expressing pBCLL/39H by microacidimetric method
[10] = system: CC(C)(O/N=C(\C(=O)N[C@@H]1C(=O)N2C(C(=O)[O-])=C(C[n+]3ccccc3)CS[C@H]12)c1csc(N)n1)C(=O)O; assay: as §3
[11] = system: CC1(C)S[C@@H]2[C@H](NC(=O)Cc3ccccc3)C(=O)N2[C@H]1C(=O)O; assay: as §3
[12] = system: CCN1CCN(C(=O)N[C@@H](C(=O)N[C@@H]2C(=O)N3[C@@H]2SC(C)(C)[C@@H]3C(=O)O)c2ccccc2)C(=O)C1=O; assay: as §3
[13] = system: CO/N=C(\C(=O)N[C@@H]1C(=O)N2C(C(=O)O)=C(COC(C)=O)CS[C@H]12)c1csc(N)n1; assay: as §3
[14] = system: CO/N=C(\C(=O)N[C@@H]1C(=O)N2C(C(=O)O)=C(COC(N)=O)CS[C@H]12)c1ccco1; assay: as §3
[15] = system: CO[C@@]1(NC(=O)Cc2cccs2)C(=O)N2C(C(=O)O)=C(COC(N)=O)CS[C@@H]21; assay: as §3
[16] = system: C[C@@H](O)[C@H]1C(=O)N2C(C(=O)O)=C(S[C@@H]3CN[C@H](C(=O)N(C)C)C3)[C@H](C)[C@H]12; assay: as §3
[17] = system: CC(=O)OCC1=C(C(=O)O)N2C(=O)[C@@H](NC(=O)Cc3cccs3)[C@H]2SC1; assay: (§4) Hydrolytic activity of Escherichia coli DH10B beta-lactamase VIM-2 by microacidimetric method; settings: Escherichia coli str. K-12 substr. DH10B
[18] = system: CC(C)(O/N=C(\C(=O)N[C@@H]1C(=O)N2C(C(=O)[O-])=C(C[n+]3ccccc3)CS[C@H]12)c1csc(N)n1)C(=O)O; assay: as §4; settings: Escherichia coli str. K-12 substr. DH10B
[19] = system: CC1(C)S[C@@H]2[C@H](NC(=O)Cc3ccccc3)C(=O)N2[C@H]1C(=O)O; assay: as §4; settings: Escherichia coli str. K-12 substr. DH10B
[20] = system: CC1(C)S[C@@H]2[C@H](NC(=O)[C@H](C(=O)O)c3ccsc3)C(=O)N2[C@H]1C(=O)O; assay: as §4; settings: Escherichia coli str. K-12 substr. DH10B
[21] = system: CC1(C)S[C@@H]2[C@H](NC(=O)[C@H](N)c3ccc(O)cc3)C(=O)N2[C@H]1C(=O)O; assay: as §4; settings: Escherichia coli str. K-12 substr. DH10B
[22] = system: CCN1CCN(C(=O)N[C@@H](C(=O)N[C@@H]2C(=O)N3[C@@H]2SC(C)(C)[C@@H]3C(=O)O)c2ccccc2)C(=O)C1=O; assay: as §4; settings: Escherichia coli str. K-12 substr. DH10B
[23] = system: CO/N=C(\C(=O)N[C@@H]1C(=O)N2C(C(=O)O)=C(COC(C)=O)CS[C@H]12)c1csc(N)n1; assay: as §4; settings: Escherichia coli str. K-12 substr. DH10B
[24] = system: CO/N=C(\C(=O)N[C@@H]1C(=O)N2C(C(=O)O)=C(COC(N)=O)CS[C@H]12)c1ccco1; assay: as §4; settings: Escherichia coli str. K-12 substr. DH10B
[25] = system: CO/N=C(\C(=O)N[C@@H]1C(=O)N2C(C(=O)[O-])=C(C[N+]3(C)CCCC3)CS[C@H]12)c1csc(N)n1; assay: as §4; settings: Escherichia coli str. K-12 substr. DH10B
[26] = system: CO[C@@]1(NC(=O)Cc2cccs2)C(=O)N2C(C(=O)O)=C(COC(N)=O)CS[C@@H]21; assay: as §4; settings: Escherichia coli str. K-12 substr. DH10B
[27] = system: C[C@@H](O)[C@H]1C(=O)N2C(C(=O)O)=C(SCCNC=N)C[C@H]12; assay: as §4; settings: Escherichia coli str. K-12 substr. DH10B
[28] = system: C[C@@H](O)[C@H]1C(=O)N2C(C(=O)O)=C(S[C@@H]3CN[C@H](C(=O)N(C)C)C3)[C@H](C)[C@H]12; assay: as §4; settings: Escherichia coli str. K-12 substr. DH10B
[29] = system: C[C@@H](O)[C@H]1C(=O)N2C(C(=O)O)=C(S[C@@H]3CN[C@H](C(=O)Nc4cccc(C(=O)O)c4)C3)[C@H](C)[C@H]12; assay: as §4; settings: Escherichia coli str. K-12 substr. DH10B
[30] = system: C[C@H]1[C@H](NC(=O)/C(=N\OC(C)(C)C(=O)O)c2csc(N)n2)C(=O)N1S(=O)(=O)O; assay: as §4; settings: Escherichia coli str. K-12 substr. DH10B
[31] = system: CC(=O)OCC1=C(C(=O)O)N2C(=O)[C@@H](NC(=O)Cc3cccs3)[C@H]2SC1; assay: (§5) Ratio of Kcat to Km for Escherichia coli DH10B beta-lactamase VIM-2 by microacidimetric method; settings: Escherichia coli str. K-12 substr. DH10B
[32] = system: CC(C)(O/N=C(\C(=O)N[C@@H]1C(=O)N2C(C(=O)[O-])=C(C[n+]3ccccc3)CS[C@H]12)c1csc(N)n1)C(=O)O; assay: as §5; settings: Escherichia coli str. K-12 substr. DH10B
[33] = system: CC1(C)S[C@@H]2[C@H](NC(=O)Cc3ccccc3)C(=O)N2[C@H]1C(=O)O; assay: as §5; settings: Escherichia coli str. K-12 substr. DH10B
[34] = system: CC1(C)S[C@@H]2[C@H](NC(=O)[C@H](C(=O)O)c3ccsc3)C(=O)N2[C@H]1C(=O)O; assay: as §5; settings: Escherichia coli str. K-12 substr. DH10B
[35] = system: CC1(C)S[C@@H]2[C@H](NC(=O)[C@H](N)c3ccc(O)cc3)C(=O)N2[C@H]1C(=O)O; assay: as §5; settings: Escherichia coli str. K-12 substr. DH10B
[36] = system: CCN1CCN(C(=O)N[C@@H](C(=O)N[C@@H]2C(=O)N3[C@@H]2SC(C)(C)[C@@H]3C(=O)O)c2ccccc2)C(=O)C1=O; assay: as §5; settings: Escherichia coli str. K-12 substr. DH10B
[37] = system: CO/N=C(\C(=O)N[C@@H]1C(=O)N2C(C(=O)O)=C(COC(C)=O)CS[C@H]12)c1csc(N)n1; assay: as §5; settings: Escherichia coli str. K-12 substr. DH10B
[38] = system: CO/N=C(\C(=O)N[C@@H]1C(=O)N2C(C(=O)O)=C(COC(N)=O)CS[C@H]12)c1ccco1; assay: as §5; settings: Escherichia coli str. K-12 substr. DH10B
[39] = system: CO/N=C(\C(=O)N[C@@H]1C(=O)N2C(C(=O)[O-])=C(C[N+]3(C)CCCC3)CS[C@H]12)c1csc(N)n1; assay: as §5; settings: Escherichia coli str. K-12 substr. DH10B
[40] = system: CO[C@@]1(NC(=O)Cc2cccs2)C(=O)N2C(C(=O)O)=C(COC(N)=O)CS[C@@H]21; assay: as §5; settings: Escherichia coli str. K-12 substr. DH10B
[41] = system: C[C@@H](O)[C@H]1C(=O)N2C(C(=O)O)=C(SCCNC=N)C[C@H]12; assay: as §5; settings: Escherichia coli str. K-12 substr. DH10B
[42] = system: C[C@@H](O)[C@H]1C(=O)N2C(C(=O)O)=C(S[C@@H]3CN[C@H](C(=O)N(C)C)C3)[C@H](C)[C@H]12; assay: as §5; settings: Escherichia coli str. K-12 substr. DH10B
[43] = system: C[C@@H](O)[C@H]1C(=O)N2C(C(=O)O)=C(S[C@@H]3CN[C@H](C(=O)Nc4cccc(C(=O)O)c4)C3)[C@H](C)[C@H]12; assay: as §5; settings: Escherichia coli str. K-12 substr. DH10B

CCN1CCN(C(=O)N[C@@H](C(=O)N[C@@H]2C(=O)N3[C@@H]2SC(C)(C)[C@@H]3C(=O)O)c2ccccc2)C(=O)C1=O
kcat [1]: 160 s⁻¹
kcat/Km [2]: 4.3e+06 M⁻¹ s⁻¹

CO/N=C(\C(=O)N[C@@H]1C(=O)N2C(C(=O)[O-])=C(C[N+]3(C)CCCC3)CS[C@H]12)c1csc(N)n1
kcat [1]: 12.5 s⁻¹
kcat/Km [2]: 230000 M⁻¹ s⁻¹

CO/N=C(\C(=O)N[C@@H]1C(=O)N2C(C(=O)O)=C(COC(N)=O)CS[C@H]12)c1ccco1
kcat [1]: 5.3 s⁻¹
kcat/Km [2]: 400000 M⁻¹ s⁻¹

CC(C)(O/N=C(\C(=O)N[C@@H]1C(=O)N2C(C(=O)[O-])=C(C[n+]3ccccc3)CS[C@H]12)c1csc(N)n1)C(=O)O
kcat [1]: 6.3 s⁻¹
kcat/Km [2]: 70000 M⁻¹ s⁻¹

CC1(C)S[C@@H]2[C@H](NC(=O)Cc3ccccc3)C(=O)N2[C@H]1C(=O)O
kcat [1]: 206 s⁻¹
kcat/Km [2]: 3.6e+06 M⁻¹ s⁻¹

CC1(C)S[C@@H]2[C@H](NC(=O)[C@H](C(=O)O)c3ccsc3)C(=O)N2[C@H]1C(=O)O
kcat [1]: 45.8 s⁻¹
kcat/Km [2]: 700000 M⁻¹ s⁻¹

CC1(C)S[C@@H]2[C@H](NC(=O)[C@H](N)c3ccc(O)cc3)C(=O)N2[C@H]1C(=O)O
kcat [1]: 112 s⁻¹
kcat/Km [2]: 3.3e+06 M⁻¹ s⁻¹

BlaVIM-1 (Escherichia coli) (from UniProt Q8GDC1)
kcat [3]: 281 s⁻¹
kcat [4]: 29 s⁻¹
kcat [5]: 1860 s⁻¹
kcat [6]: 169 s⁻¹
kcat [7]: 324 s⁻¹
kcat [8]: 26 s⁻¹
kcat/Km [9]: 5.3e+06 M⁻¹ s⁻¹
kcat/Km [10]: 76000 M⁻¹ s⁻¹
kcat/Km [11]: 34000 M⁻¹ s⁻¹
kcat/Km [12]: 530000 M⁻¹ s⁻¹
kcat/Km [13]: 680000 M⁻¹ s⁻¹
kcat/Km [14]: 7.7e+06 M⁻¹ s⁻¹
kcat/Km [15]: 200000 M⁻¹ s⁻¹
kcat/Km [16]: 270000 M⁻¹ s⁻¹

CO/N=C(\C(=O)N[C@@H]1C(=O)N2C(C(=O)O)=C(COC(C)=O)CS[C@H]12)c1csc(N)n1
kcat [1]: 34.3 s⁻¹
kcat/Km [2]: 950000 M⁻¹ s⁻¹

Metallo-beta-lactamase (Escherichia coli) (from UniProt Q5U7L7)
kcat [17]: 56.2 s⁻¹
kcat [18]: 88.7 s⁻¹
kcat [19]: 55.8 s⁻¹
kcat [20]: 31.7 s⁻¹
kcat [21]: 29.7 s⁻¹
kcat [22]: 32.7 s⁻¹
kcat [23]: 27.5 s⁻¹
kcat [24]: 12.1 s⁻¹
kcat [25]: 4.7 s⁻¹
kcat [26]: 2.8 s⁻¹
kcat [27]: 9.9 s⁻¹
kcat [28]: 1.4 s⁻¹
kcat [29]: 0.2 s⁻¹
kcat [30]: < 0.5 s⁻¹
kcat/Km [31]: 1.28e+06 M⁻¹ s⁻¹
kcat/Km [32]: 900000 M⁻¹ s⁻¹
kcat/Km [33]: 1.14e+06 M⁻¹ s⁻¹
kcat/Km [34]: 690000 M⁻¹ s⁻¹
kcat/Km [35]: 550000 M⁻¹ s⁻¹
kcat/Km [36]: 450000 M⁻¹ s⁻¹
kcat/Km [37]: 860000 M⁻¹ s⁻¹
kcat/Km [38]: 550000 M⁻¹ s⁻¹
kcat/Km [39]: 30000 M⁻¹ s⁻¹
kcat/Km [40]: 120000 M⁻¹ s⁻¹
kcat/Km [41]: 990000 M⁻¹ s⁻¹
kcat/Km [42]: 280000 M⁻¹ s⁻¹
kcat/Km [43]: 22000 M⁻¹ s⁻¹

C[C@@H](O)[C@H]1C(=O)N2C(C(=O)O)=C(SCCNC=N)C[C@H]12
kcat [1]: 8.2 s⁻¹
kcat/Km [2]: 370000 M⁻¹ s⁻¹

C[C@H]1[C@H](NC(=O)/C(=N\OC(C)(C)C(=O)O)c2csc(N)n2)C(=O)N1S(=O)(=O)O
kcat [1]: < 0.1 s⁻¹

CC(=O)OCC1=C(C(=O)O)N2C(=O)[C@@H](NC(=O)Cc3cccs3)[C@H]2SC1
kcat [1]: 21.2 s⁻¹
kcat/Km [2]: 1.4e+06 M⁻¹ s⁻¹

C[C@@H](O)[C@H]1C(=O)N2C(C(=O)O)=C(S[C@@H]3CN[C@H](C(=O)N(C)C)C3)[C@H](C)[C@H]12
kcat [1]: 1.3 s⁻¹
kcat/Km [2]: 140000 M⁻¹ s⁻¹

C[C@@H](O)[C@H]1C(=O)N2C(C(=O)O)=C(S[C@@H]3CN[C@H](C(=O)Nc4cccc(C(=O)O)c4)C3)[C@H](C)[C@H]12
kcat [1]: 0.6 s⁻¹
kcat/Km [2]: 30000 M⁻¹ s⁻¹

CO[C@@]1(NC(=O)Cc2cccs2)C(=O)N2C(C(=O)O)=C(COC(N)=O)CS[C@@H]21
kcat [1]: 4 s⁻¹
kcat/Km [2]: 80000 M⁻¹ s⁻¹
